According to ChEMBL document CHEMBL5303300, “EUbOPEN Chemogenomics Library - Multiplex” (2023):
Several values for one entry are separate records, joined by “and”; a condition that tells them apart may be missing. Identical values can stand only once.

Test system: HEK-293T
Experiment: Multiplex assay against HEK293T
Type: toxicity, cell-based
Conditions: human, number of replicates 2
Procedure, shortened: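 Phenotypes for tubulin, mitochondrial mass and membrane permeability are expressed as per cents of healthy-nucleus cells. Cells were stained live at seeding with Hoechst33342, BioTracker Green Microtubule Cytoskeleton Dye, MitoTracker Red and Annexin V Alexa Fluor 680, then imaged after compound addition on a CQ1 microscope at 37°C and 5% CO2. Machine-learning gating in CellPathfinder separated Hoechst high-intensity objects from normal cells, divided normal cells by nuclear state (healthy, pyknosed, fragmented) and divided pyknosed cells into mitotic or apoptotic.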

[1] = 12 h, 1 µM, compound concentration 1 uM
[2] = 12 h, 10 µM, compound concentration 10 uM
[3] = 24 h, 1 µM, compound concentration 1 uM
[4] = 24 h, 10 µM, compound concentration 10 uM
[5] = 48 h, 1 µM, compound concentration 1 uM
[6] = 48 h, 10 µM, compound concentration 10 uM

Cc1onc(-c2ccccc2Cl)c1C(=O)N(C)c1ccc(Cl)cc1
Population Apoptotic (%) [1]: 39% and 47%
Population Fragmented Nuclei (%) [1]: 2% and 5%
Population Healthy Nuclei (%) [1]: 80% and 83%
Population Hoechst High Intensity Objects (%) [1]: 6%
Population Membrane Permeable-Phenotype (%) [1]: 2% and 1%
Population Mitochondria Different-Phenotype (%) [1]: 18% and 15%
Population Mitotic Cells (%) [1]: 60% and 52%
Population Normal (%) [1]: 93%
Population Pyknosed Nuclei (%) [1]: 16% and 11%
Population Tubulin-Different-Phenotype (%) [1]: 47% and 44%
Total Cell Count [1]: 587 and 613
Population Apoptotic (%) [2]: 50%
Population Fragmented Nuclei (%) [2]: 3%
Population Healthy Nuclei (%) [2]: 81% and 84%
Population Hoechst High Intensity Objects (%) [2]: 5% and 7%
Population Membrane Permeable-Phenotype (%) [2]: 4% and 1%
Population Mitochondria Different-Phenotype (%) [2]: 26% and 20%
Population Mitotic Cells (%) [2]: 50% and 49%
Population Normal (%) [2]: 94% and 92%
Population Pyknosed Nuclei (%) [2]: 15% and 11%
Population Tubulin-Different-Phenotype (%) [2]: 77% and 55%
Total Cell Count [2]: 575 and 625
Population Apoptotic (%) [3]: 44% and 42%
Population Fragmented Nuclei (%) [3]: 7%
Population Healthy Nuclei (%) [3]: 83% and 86%
Population Hoechst High Intensity Objects (%) [3]: 6% and 8%
Population Membrane Permeable-Phenotype (%) [3]: 2%
Population Mitochondria Different-Phenotype (%) [3]: 4% and 5%
Population Mitotic Cells (%) [3]: 55% and 57%
Population Normal (%) [3]: 93% and 91%
Population Pyknosed Nuclei (%) [3]: 9% and 6%
Population Tubulin-Different-Phenotype (%) [3]: 22%
Total Cell Count [3]: 896 and 976
Population Apoptotic (%) [4]: 36% and 23%
Population Fragmented Nuclei (%) [4]: 5% and 6%
Population Healthy Nuclei (%) [4]: 84% and 85%
Population Hoechst High Intensity Objects (%) [4]: 5% and 8%
Population Membrane Permeable-Phenotype (%) [4]: 4%
Population Mitochondria Different-Phenotype (%) [4]: 14% and 5%
Population Mitotic Cells (%) [4]: 63% and 76%
Population Normal (%) [4]: 94% and 91%
Population Pyknosed Nuclei (%) [4]: 9% and 7%
Population Tubulin-Different-Phenotype (%) [4]: 51% and 30%
Total Cell Count [4]: 757 and 965
Population Apoptotic (%) [5]: 12% and 17%
Population Fragmented Nuclei (%) [5]: 11% and 9%
Population Healthy Nuclei (%) [5]: 84% and 87%
Population Hoechst High Intensity Objects (%) [5]: 8%
Population Membrane Permeable-Phenotype (%) [5]: 4%
Population Mitochondria Different-Phenotype (%) [5]: 1% and 0%
Population Mitotic Cells (%) [5]: 87% and 82%
Population Normal (%) [5]: 91%
Population Pyknosed Nuclei (%) [5]: 3% and 2%
Population Tubulin-Different-Phenotype (%) [5]: 8% and 11%
Total Cell Count [5]: 2361 and 2103
Population Apoptotic (%) [6]: 25% and 17%
Population Fragmented Nuclei (%) [6]: 11% and 14%
Population Healthy Nuclei (%) [6]: 84% and 82%
Population Hoechst High Intensity Objects (%) [6]: 8%
Population Membrane Permeable-Phenotype (%) [6]: 6%
Population Mitochondria Different-Phenotype (%) [6]: 2% and 0%
Population Mitotic Cells (%) [6]: 75% and 82%
Population Normal (%) [6]: 91%
Population Pyknosed Nuclei (%) [6]: 4% and 2%
Population Tubulin-Different-Phenotype (%) [6]: 33% and 16%
Total Cell Count [6]: 1552 and 2354

CS(=O)(=O)c1ccc(C(=O)Nc2cccc(COc3ccc(Br)cc3CN[C@H]3CCC[C@@H]3O)c2)c(Cl)c1.O=CO
Population Apoptotic (%) [1]: 63% and 58%
Population Healthy Nuclei (%) [1]: 76% and 80%
Population Mitotic Cells (%) [1]: 36% and 41%
Population Normal (%) [1]: 91% and 92%
Total Cell Count [1]: 550 and 522
Population Apoptotic (%) [2]: 66% and 59%
Population Healthy Nuclei (%) [2]: 84% and 88%
Population Mitotic Cells (%) [2]: 33% and 40%
Population Normal (%) [2]: 91% and 90%
Total Cell Count [2]: 631 and 603
Population Apoptotic (%) [3]: 55% and 58%
Population Healthy Nuclei (%) [3]: 80% and 83%
Population Mitotic Cells (%) [3]: 44% and 41%
Population Normal (%) [3]: 90%
Total Cell Count [3]: 792 and 800
Population Apoptotic (%) [4]: 60% and 67%
Population Healthy Nuclei (%) [4]: 85% and 79%
Population Mitotic Cells (%) [4]: 39% and 32%
Population Normal (%) [4]: 91% and 87%
Total Cell Count [4]: 623 and 546
Population Apoptotic (%) [5]: 20% and 29%
Population Healthy Nuclei (%) [5]: 86% and 87%
Population Mitotic Cells (%) [5]: 79% and 70%
Population Normal (%) [5]: 91% and 92%
Total Cell Count [5]: 1777 and 1587
Population Apoptotic (%) [6]: 60% and 78%
Population Healthy Nuclei (%) [6]: 86% and 80%
Population Mitotic Cells (%) [6]: 40% and 21%
Population Normal (%) [6]: 89% and 90%
Total Cell Count [6]: 671 and 634

CN(C)[C@H]1CC[C@H](Nc2ncc3ncnc(Nc4ccc(F)c(Cl)c4)c3n2)CC1
Population Apoptotic (%) [1]: 46% and 50%
Population Fragmented Nuclei (%) [1]: 4% and 5%
Population Healthy Nuclei (%) [1]: 88% and 87%
Population Hoechst High Intensity Objects (%) [1]: 9% and 10%
Population Membrane Permeable-Phenotype (%) [1]: 2% and 1%
Population Mitochondria Different-Phenotype (%) [1]: 14% and 10%
Population Mitotic Cells (%) [1]: 53% and 50%
Population Normal (%) [1]: 90% and 89%
Population Pyknosed Nuclei (%) [1]: 7%
Population Tubulin-Different-Phenotype (%) [1]: 45% and 36%
Total Cell Count [1]: 608 and 681
Population Apoptotic (%) [2]: 30% and 17%
Population Fragmented Nuclei (%) [2]: 6% and 7%
Population Healthy Nuclei (%) [2]: 82% and 79%
Population Hoechst High Intensity Objects (%) [2]: 47% and 50%
Population Membrane Permeable-Phenotype (%) [2]: 3% and 4%
Population Mitochondria Different-Phenotype (%) [2]: 6% and 5%
Population Mitotic Cells (%) [2]: 69% and 82%
Population Normal (%) [2]: 52% and 49%
Population Pyknosed Nuclei (%) [2]: 10% and 13%
Population Tubulin-Different-Phenotype (%) [2]: 33% and 29%
Total Cell Count [2]: 768 and 714
Population Apoptotic (%) [3]: 40% and 51%
Population Fragmented Nuclei (%) [3]: 7% and 8%
Population Healthy Nuclei (%) [3]: 87% and 88%
Population Hoechst High Intensity Objects (%) [3]: 10% and 11%
Population Membrane Permeable-Phenotype (%) [3]: 2% and 1%
Population Mitochondria Different-Phenotype (%) [3]: 4% and 3%
Population Mitotic Cells (%) [3]: 60% and 48%
Population Normal (%) [3]: 89% and 88%
Population Pyknosed Nuclei (%) [3]: 4% and 2%
Population Tubulin-Different-Phenotype (%) [3]: 21% and 22%
Total Cell Count [3]: 1021 and 1110
Population Apoptotic (%) [4]: 17% and 13%
Population Fragmented Nuclei (%) [4]: 8% and 9%
Population Healthy Nuclei (%) [4]: 82% and 77%
Population Hoechst High Intensity Objects (%) [4]: 44% and 49%
Population Membrane Permeable-Phenotype (%) [4]: 2%
Population Mitochondria Different-Phenotype (%) [4]: 2% and 4%
Population Mitotic Cells (%) [4]: 82% and 86%
Population Normal (%) [4]: 55% and 50%
Population Pyknosed Nuclei (%) [4]: 8% and 13%
Population Tubulin-Different-Phenotype (%) [4]: 24% and 21%
Total Cell Count [4]: 1161 and 1002
Population Apoptotic (%) [5]: 17% and 35%
Population Fragmented Nuclei (%) [5]: 23% and 21%
Population Healthy Nuclei (%) [5]: 74% and 76%
Population Hoechst High Intensity Objects (%) [5]: 12% and 15%
Population Membrane Permeable-Phenotype (%) [5]: 4% and 3%
Population Mitochondria Different-Phenotype (%) [5]: 0%
Population Mitotic Cells (%) [5]: 82% and 64%
Population Normal (%) [5]: 87% and 84%
Population Pyknosed Nuclei (%) [5]: 2% and 1%
Population Tubulin-Different-Phenotype (%) [5]: 9% and 13%
Total Cell Count [5]: 2456 and 2598
Population Apoptotic (%) [6]: 24% and 15%
Population Fragmented Nuclei (%) [6]: 22% and 17%
Population Healthy Nuclei (%) [6]: 74%
Population Hoechst High Intensity Objects (%) [6]: 36% and 42%
Population Membrane Permeable-Phenotype (%) [6]: 3%
Population Mitochondria Different-Phenotype (%) [6]: 0%
Population Mitotic Cells (%) [6]: 75% and 84%
Population Normal (%) [6]: 63% and 57%
Population Pyknosed Nuclei (%) [6]: 3% and 7%
Population Tubulin-Different-Phenotype (%) [6]: 14% and 15%
Total Cell Count [6]: 2410 and 1820

COc1cc(Br)c(S(=O)(=O)Nc2ccc(C(F)(F)F)c(O[C@@H]3CCN(C)C3)c2)cc1OC
Population Apoptotic (%) [1]: 35% and 41%
Population Fragmented Nuclei (%) [1]: 4% and 3%
Population Healthy Nuclei (%) [1]: 83% and 84%
Population Hoechst High Intensity Objects (%) [1]: 8% and 6%
Population Membrane Permeable-Phenotype (%) [1]: 3% and 4%
Population Mitochondria Different-Phenotype (%) [1]: 14% and 12%
Population Mitotic Cells (%) [1]: 64% and 58%
Population Normal (%) [1]: 91% and 93%
Population Pyknosed Nuclei (%) [1]: 11% and 12%
Population Tubulin-Different-Phenotype (%) [1]: 48% and 41%
Total Cell Count [1]: 739 and 648
Population Apoptotic (%) [2]: 60% and 67%
Population Fragmented Nuclei (%) [2]: 5% and 3%
Population Healthy Nuclei (%) [2]: 78%
Population Hoechst High Intensity Objects (%) [2]: 11% and 8%
Population Membrane Permeable-Phenotype (%) [2]: 3% and 5%
Population Mitochondria Different-Phenotype (%) [2]: 31% and 22%
Population Mitotic Cells (%) [2]: 39% and 32%
Population Normal (%) [2]: 88% and 91%
Population Pyknosed Nuclei (%) [2]: 16% and 17%
Population Tubulin-Different-Phenotype (%) [2]: 76% and 59%
Total Cell Count [2]: 481 and 500
Population Apoptotic (%) [3]: 38% and 42%
Population Fragmented Nuclei (%) [3]: 4% and 5%
Population Healthy Nuclei (%) [3]: 86%
Population Hoechst High Intensity Objects (%) [3]: 7% and 8%
Population Membrane Permeable-Phenotype (%) [3]: 2% and 3%
Population Mitochondria Different-Phenotype (%) [3]: 2% and 3%
Population Mitotic Cells (%) [3]: 61% and 57%
Population Normal (%) [3]: 92% and 91%
Population Pyknosed Nuclei (%) [3]: 8%
Population Tubulin-Different-Phenotype (%) [3]: 26% and 23%
Total Cell Count [3]: 1282 and 991
Population Apoptotic (%) [4]: 59% and 43%
Population Fragmented Nuclei (%) [4]: 9% and 6%
Population Healthy Nuclei (%) [4]: 78% and 83%
Population Hoechst High Intensity Objects (%) [4]: 9% and 8%
Population Membrane Permeable-Phenotype (%) [4]: 1% and 4%
Population Mitochondria Different-Phenotype (%) [4]: 10% and 6%
Population Mitotic Cells (%) [4]: 40% and 56%
Population Normal (%) [4]: 90% and 91%
Population Pyknosed Nuclei (%) [4]: 12% and 9%
Population Tubulin-Different-Phenotype (%) [4]: 51% and 30%
Total Cell Count [4]: 764 and 718
Population Apoptotic (%) [5]: 14% and 8%
Population Fragmented Nuclei (%) [5]: 15% and 9%
Population Healthy Nuclei (%) [5]: 82% and 87%
Population Hoechst High Intensity Objects (%) [5]: 9%
Population Membrane Permeable-Phenotype (%) [5]: 4% and 3%
Population Mitochondria Different-Phenotype (%) [5]: 0%
Population Mitotic Cells (%) [5]: 85% and 91%
Population Normal (%) [5]: 90%
Population Pyknosed Nuclei (%) [5]: 2%
Population Tubulin-Different-Phenotype (%) [5]: 13% and 11%
Total Cell Count [5]: 3360 and 2392
Population Apoptotic (%) [6]: 25% and 20%
Population Fragmented Nuclei (%) [6]: 13%
Population Healthy Nuclei (%) [6]: 82% and 84%
Population Hoechst High Intensity Objects (%) [6]: 9%
Population Membrane Permeable-Phenotype (%) [6]: 5% and 6%
Population Mitochondria Different-Phenotype (%) [6]: 0%
Population Mitotic Cells (%) [6]: 75% and 80%
Population Normal (%) [6]: 90%
Population Pyknosed Nuclei (%) [6]: 4% and 2%
Population Tubulin-Different-Phenotype (%) [6]: 24% and 13%
Total Cell Count [6]: 1611 and 1583
